Measured values as given in ChEMBL document CHEMBL2384970, “Development of peptidomimetic boronates as proteasome inhibitors” (Eur J Med Chem, 2013).
Calls of active or inactive are those of the source. The rule behind the calls is not given here.

Legend:
[1] = target: T1, Proteasome Macropain subunit MB1 (Homo sapiens) (UniProt P28074); experiment: Inhibition of human 20S proteasome chymotrypsin like activity using Suc-Leu-Leu-Val-Tyr-AMC as substrate at 20 uM measured over 10 mins by fluorescence assay relative to control
T1 sequence (whole entry): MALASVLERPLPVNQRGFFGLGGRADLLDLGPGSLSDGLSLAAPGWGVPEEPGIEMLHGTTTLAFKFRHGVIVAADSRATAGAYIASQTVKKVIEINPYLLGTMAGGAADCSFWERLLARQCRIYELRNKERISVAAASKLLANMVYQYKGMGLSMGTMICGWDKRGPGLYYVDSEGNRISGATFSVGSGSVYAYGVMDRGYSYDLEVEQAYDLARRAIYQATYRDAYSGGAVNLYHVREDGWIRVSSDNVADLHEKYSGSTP
In short: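 Screening run at a single […] inhibitor concentration against purified human erythrocyte 20S proteasome, using an equal amount of DMSO as the negative control. AMC fluorescence read at ex 380/em 460 nm continuously for 10 min.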

[2] = target: Proteasome Macropain subunit (Homo sapiens) (UniProt P49721); experiment: Inhibition of human 20S proteasome trypsin like activity using Boc-Leu-Leu-Arg-Arg-AMC as substrate at 20 uM measured over 10 mins by fluorescence assay; details: in the assay text read “Boc-Leu-Arg-Arg-AMC” for “Boc-Leu-Leu-Arg-Arg-AMC”
Proteasome Macropain subunit (Homo sapiens), sequence (P49721 whole entry): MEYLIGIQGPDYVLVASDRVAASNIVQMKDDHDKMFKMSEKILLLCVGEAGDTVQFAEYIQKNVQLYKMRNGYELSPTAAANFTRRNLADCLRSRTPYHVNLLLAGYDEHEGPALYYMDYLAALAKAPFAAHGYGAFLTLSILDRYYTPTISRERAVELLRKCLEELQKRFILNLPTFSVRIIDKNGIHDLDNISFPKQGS
In short: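 Tryptic activity of human erythrocyte 20S proteasome at 0.0025 mg mL1, 30 °C, in 50 mM Tris pH 7.4, 50 mM NaCl, 0.5 mM EDTA, 0.03% SDS, 7.5% DMSO. Compound at […]. Boc-Leu-Arg-Arg-AMC at […]. Continuous 10-min fluorescence reading (ex 380/em 460 nm) against a DMSO control.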

Homo sapiens = species on record: Homo sapiens; experiment: Selectivity ratio of Ki for human 20S proteasome post-glutamyl peptide hydrolyzing activity to Ki for human 20S proteasome chymotrypsin like activity
[3] = target: T2, Proteasome Macropain subunit MB1 (Homo sapiens, UniProt P28074); experiment: Inhibition of human 20S proteasome chymotrypsin like activity using Suc-Leu-Leu-Val-Tyr-AMC as substrate measured over 10 mins by fluorescence assay
T2 sequence (P28074 whole entry): T1 sequence (whole entry)

[4] = Inhibition of bovine pancreatic alpha-chymotrypsin using Suc-Leu-Leu-Val-Tyr-AMC as substrate measured over 10 mins by fluorescence assay; set-up: species or system Bos taurus
In short: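 Bovine pancreatic alpha-chymotrypsin ([…] as printed) incubated at 20 °C with test compound in 50 mM Tris pH 8.0, 100 mM NaCl, 5 mM EDTA, 7.5% DMSO. Substrate at […] final. Product release followed over 10 min. Ki obtained from progress curves fitted to a 4-parameter IC50 equation and corrected for substrate.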

Proteasome component C5 = target: T3, Proteasome component C5 (Homo sapiens, UniProt P20618); experiment: Inhibition of human 20S proteasome post-glutamyl peptide hydrolyzing activity using Z-Leu-Leu-Glu-AMC as substrate measured over 10 mins by fluorescence assay
T3 sequence (P20618 whole entry): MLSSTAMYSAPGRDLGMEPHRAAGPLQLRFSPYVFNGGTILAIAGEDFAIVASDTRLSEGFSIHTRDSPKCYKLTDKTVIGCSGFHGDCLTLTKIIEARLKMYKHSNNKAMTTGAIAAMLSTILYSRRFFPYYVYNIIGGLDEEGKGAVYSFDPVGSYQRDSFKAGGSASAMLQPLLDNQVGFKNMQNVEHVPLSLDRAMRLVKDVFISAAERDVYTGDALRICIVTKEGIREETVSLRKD

Row | Compound | inhibition [1] | inhibition [2] | Ratio Ki (Homo sapiens) | Ki [3] | Ki [4] | Ki (Proteasome component C5)
1 | CC(C)C[C@H](NC(=O)Cn1ccc(N2CCN(C)CC2)cc1=O)B(O)O | 30% | inactive |  |  |  | 
2 | CC(C)C[C@H](NC(=O)Cn1ccc(Nc2ccccc2)cc1=O)B(O)O | > 40% | inactive | 52 | 0.098 µM | 12.7 µM | 
3 | CC(C)C[C@H](NC(=O)Cn1ccc2ncccc2c1=O)B(O)O | > 40% | inactive |  | 0.44 µM |  | 
4 | C=CCN1CCN(c2ccn(CC(=O)N[C@@H](CC(C)C)B(O)O)c(=O)c2)CC1 | > 40% | inactive |  | 5.9 µM |  | Not Active
5 | CC(C)C[C@H](NC(=O)Cn1ccccc1=O)B(O)O | > 40% | inactive | 5.3 | 0.26 µM |  | 
6 | CC(C)C[C@H](NC(=O)[C@H](C)n1ccc2ncccc2c1=O)B(O)O | > 40% | inactive | 10 | 1.34 µM | 9.16 µM | 
7 | CC(C)C[C@H](NC(=O)Cn1ccc(N2CCCCC2)cc1=O)B(O)O | > 40% | inactive |  | 0.3 µM |  | 
8 | CC(C)C[C@H](NC(=O)Cn1ccc2c(c1=O)CCCN2C)B(O)O | > 40% | inactive |  | 1.62 µM |  | 
9 | CC(C)C[C@H](NC(=O)[C@H](Cc1ccccc1)NC(=O)c1cnccn1)B(O)O | > 40% |  |  |  |  | 
10 | CC(C)C[C@H](NC(=O)Cn1ccc(N2CCOCC2)cc1=O)B(O)O | > 40% | inactive |  | 1.45 µM |  | 
11 | CC(C)C[C@H](NC(=O)Cn1cc(Br)c2ncccc2c1=O)B(O)O | > 40% | inactive |  | 0.17 µM |  | 
12 | CCN(CC)c1ccn(CC(=O)N[C@@H](CC(C)C)B(O)O)c(=O)c1 | > 40% | inactive | 5.5 | 0.8 µM |  | 
